Where “and” joins values, the source holds several entries; their conditions need not be identical. Equal values may be shown once.
Assays:
[1] = tested on: Fibroblast; assay: Multiplex assay against human fibroblast; format: toxicity, cell-based
Summary of the method: (§1)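 Hoechst33342, BioTracker Green Microtubule Cytoskeleton Dye, MitoTracker Red and Annexin V Alexa Fluor 680 were added to live cells at seeding, and imaging on a CQ1 microscope at 37°C and 5% CO2 followed compound addition. Gating by CellPathfinder machine learning separated cells into Hoechst high-intensity objects or normal cells, then normal cells into healthy, pyknosed or fragmented nuclei, then pyknosed cells into mitotic or apoptotic. Per cents of healthy-nucleus cells are reported for the tubulin, mitochondrial-mass and membrane-permeability phenotypes.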

[2] = tested on: HEK-293T; assay: Multiplex assay against HEK293T; format: toxicity, cell-based; settings: human; summary of the method: as §1
[3] = 12 h, 1 µM, compound concentration 1 uM
[4] = 12 h, 10 µM, compound concentration 10 uM
[5] = 24 h, 1 µM, compound concentration 1 uM
[6] = 24 h, 10 µM, compound concentration 10 uM
[7] = 48 h, 1 µM, compound concentration 1 uM
[8] = 48 h, 10 µM, compound concentration 10 uM

Structure (SMILES): O=C(Nc1ccccc1Cl)c1cnc2ccc(C3CCNCC3)cn12.O=C(O)C(=O)O
- Population Fragmented Nuclei (%) [1, 3]: 12.96% and 7.79%
- Population Healthy Nuclei (%) [1, 3]: 60.19% and 75.41%
- Population Hoechst High Intensity Objects (%) [1, 3]: 0%
- Population Membrane Permeable-Phenotype (%) [1, 3]: 1.54% and 2.72%
- Population Mitochondria Different-Phenotype (%) [1, 3]: 7.69% and 10.87%
- Population Mitotic Cells (%) [1, 3]: 93.1% and 73.17%
- Population Normal (%) [1, 3]: 100%
- Population Pyknosed Nuclei (%) [1, 3]: 26.85% and 16.8%
- Population Tubulin-Different-Phenotype (%) [1, 3]: 17.69% and 23.91%
- Total Cell Count [1, 3]: 216 and 244
- Population Apoptotic (%) [1, 4]: 16.33% and 20.48%
- Population Healthy Nuclei (%) [1, 4]: 62.09% and 63.64%
- Population Hoechst High Intensity Objects (%) [1, 4]: 0% and 0.43%
- Population Membrane Permeable-Phenotype (%) [1, 4]: 4.42% and 7.48%
- Population Mitochondria Different-Phenotype (%) [1, 4]: 17.7% and 21.09%
- Population Mitotic Cells (%) [1, 4]: 83.67% and 79.52%
- Population Normal (%) [1, 4]: 100% and 99.57%
- Population Pyknosed Nuclei (%) [1, 4]: 26.92% and 35.93%
- Population Tubulin-Different-Phenotype (%) [1, 4]: 40.71% and 57.82%
- Total Cell Count [1, 4]: 182 and 232
- Population Apoptotic (%) [1, 5]: 14.29% and 25.71%
- Population Fragmented Nuclei (%) [1, 5]: 11.52% and 3.52%
- Population Healthy Nuclei (%) [1, 5]: 72.35% and 81.06%
- Population Hoechst High Intensity Objects (%) [1, 5]: 0%
- Population Membrane Permeable-Phenotype (%) [1, 5]: 4.46% and 3.8%
- Population Mitochondria Different-Phenotype (%) [1, 5]: 8.92% and 15.22%
- Population Mitotic Cells (%) [1, 5]: 85.71% and 74.29%
- Population Normal (%) [1, 5]: 100%
- Population Pyknosed Nuclei (%) [1, 5]: 16.13% and 15.42%
- Population Tubulin-Different-Phenotype (%) [1, 5]: 19.75% and 25.54%
- Total Cell Count [1, 5]: 217 and 227
- Population Apoptotic (%) [1, 6]: 35.29% and 37.66%
- Population Healthy Nuclei (%) [1, 6]: 67.43% and 62.44%
- Population Hoechst High Intensity Objects (%) [1, 6]: 0%
- Population Membrane Permeable-Phenotype (%) [1, 6]: 6.78% and 10.53%
- Population Mitochondria Different-Phenotype (%) [1, 6]: 28.81% and 18.05%
- Population Mitotic Cells (%) [1, 6]: 64.71% and 62.34%
- Population Normal (%) [1, 6]: 100%
- Population Pyknosed Nuclei (%) [1, 6]: 19.43% and 36.15%
- Population Tubulin-Different-Phenotype (%) [1, 6]: 49.15% and 60.9%
- Total Cell Count [1, 6]: 175 and 213
- Population Fragmented Nuclei (%) [1, 7]: 11.26% and 5.24%
- Population Healthy Nuclei (%) [1, 7]: 79.73% and 81.22%
- Population Hoechst High Intensity Objects (%) [1, 7]: 0%
- Population Membrane Permeable-Phenotype (%) [1, 7]: 2.26% and 5.91%
- Population Mitochondria Different-Phenotype (%) [1, 7]: 7.91% and 2.15%
- Population Mitotic Cells (%) [1, 7]: 90% and 64.52%
- Population Normal (%) [1, 7]: 100%
- Population Pyknosed Nuclei (%) [1, 7]: 9.01% and 13.54%
- Population Tubulin-Different-Phenotype (%) [1, 7]: 12.43% and 28.49%
- Total Cell Count [1, 7]: 222 and 229
- Population Apoptotic (%) [1, 8]: 33.33% and 60.38%
- Population Fragmented Nuclei (%) [1, 8]: 10.9% and 1.94%
- Population Healthy Nuclei (%) [1, 8]: 75.64% and 63.87%
- Population Hoechst High Intensity Objects (%) [1, 8]: 0% and 0.64%
- Population Mitochondria Different-Phenotype (%) [1, 8]: 13.56% and 16.16%
- Population Mitotic Cells (%) [1, 8]: 66.67% and 39.62%
- Population Normal (%) [1, 8]: 100% and 99.36%
- Population Pyknosed Nuclei (%) [1, 8]: 13.46% and 34.19%
- Population Tubulin-Different-Phenotype (%) [1, 8]: 50.85% and 74.75%
- Total Cell Count [1, 8]: 156
- Population Apoptotic (%) [2, 3]: 13.38% and 9.73%
- Population Fragmented Nuclei (%) [2, 3]: 1.98% and 9.79%
- Population Hoechst High Intensity Objects (%) [2, 3]: 0.39% and 0%
- Population Membrane Permeable-Phenotype (%) [2, 3]: 1.89% and 0%
- Population Mitotic Cells (%) [2, 3]: 86.62% and 90.27%
- Population Normal (%) [2, 3]: 99.61% and 100%
- Population Pyknosed Nuclei (%) [2, 3]: 56.13% and 79.02%
- Population Tubulin-Different-Phenotype (%) [2, 3]: 20.75% and 18.75%
- Total Cell Count [2, 3]: 254 and 143
- Population Apoptotic (%) [2, 4]: 16.08% and 15.91%
- Population Fragmented Nuclei (%) [2, 4]: 4.31% and 3.38%
- Population Hoechst High Intensity Objects (%) [2, 4]: 0.48% and 0%
- Population Membrane Permeable-Phenotype (%) [2, 4]: 1.75% and 0%
- Population Mitochondria Different-Phenotype (%) [2, 4]: 66.67% and 72.73%
- Population Mitotic Cells (%) [2, 4]: 83.92% and 84.09%
- Population Normal (%) [2, 4]: 99.52% and 100%
- Population Pyknosed Nuclei (%) [2, 4]: 68.42% and 89.19%
- Population Tubulin-Different-Phenotype (%) [2, 4]: 52.63% and 54.55%
- Total Cell Count [2, 4]: 210 and 148
- Population Apoptotic (%) [2, 5]: 19.23% and 23.68%
- Population Fragmented Nuclei (%) [2, 5]: 1.95% and 4.9%
- Population Hoechst High Intensity Objects (%) [2, 5]: 0.97% and 0%
- Population Membrane Permeable-Phenotype (%) [2, 5]: 0.74% and 4.55%
- Population Mitochondria Different-Phenotype (%) [2, 5]: 37.5% and 22.73%
- Population Mitotic Cells (%) [2, 5]: 80.77% and 76.32%
- Population Normal (%) [2, 5]: 99.03% and 100%
- Population Pyknosed Nuclei (%) [2, 5]: 31.71% and 79.72%
- Population Tubulin-Different-Phenotype (%) [2, 5]: 31.25% and 22.73%
- Total Cell Count [2, 5]: 414 and 143
- Population Apoptotic (%) [2, 6]: 34.45% and 29.91%
- Population Fragmented Nuclei (%) [2, 6]: 4.76% and 4%

Source: ChEMBL document CHEMBL5724801, “EUbOPEN Chemogenomics Library - Multiplex” (2024)
